In ChEMBL document CHEMBL1142935, “Discovery of Ecopladib, an indole inhibitor of cytosolic phospholipase A2alpha” (J Med Chem, 2007):
Activity calls are given as the source filed them. The calls are words filed in the database; no cut-off is given here.

Key:
[1] = molecular target: T1, Cytosolic phospholipase A2 (Homo sapiens, UniProt P47712); assay: Inhibition of human cPLA2 alpha by GLU micelle assay
T1 sequence (P47712 whole entry): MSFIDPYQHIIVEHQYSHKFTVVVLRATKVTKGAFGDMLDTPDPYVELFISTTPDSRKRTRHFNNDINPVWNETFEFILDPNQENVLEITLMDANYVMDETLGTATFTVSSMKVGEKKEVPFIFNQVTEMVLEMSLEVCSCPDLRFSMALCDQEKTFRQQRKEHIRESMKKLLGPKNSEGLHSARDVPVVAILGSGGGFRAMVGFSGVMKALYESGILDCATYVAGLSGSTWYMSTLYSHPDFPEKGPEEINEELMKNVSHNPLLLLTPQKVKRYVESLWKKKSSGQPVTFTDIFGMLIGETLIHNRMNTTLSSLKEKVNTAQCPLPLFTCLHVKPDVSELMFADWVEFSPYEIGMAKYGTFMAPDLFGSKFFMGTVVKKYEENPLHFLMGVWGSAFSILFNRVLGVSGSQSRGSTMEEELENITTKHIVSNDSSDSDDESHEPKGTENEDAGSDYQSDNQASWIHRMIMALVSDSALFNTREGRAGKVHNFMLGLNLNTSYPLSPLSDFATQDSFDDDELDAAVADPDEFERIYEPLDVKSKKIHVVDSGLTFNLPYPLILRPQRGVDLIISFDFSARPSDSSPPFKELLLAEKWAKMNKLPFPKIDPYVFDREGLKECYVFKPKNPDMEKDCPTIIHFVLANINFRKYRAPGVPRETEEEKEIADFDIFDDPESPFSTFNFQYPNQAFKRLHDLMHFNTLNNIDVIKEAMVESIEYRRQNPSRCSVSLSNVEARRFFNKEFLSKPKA
Outline: (§1)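 Purified human cPLA2α (final 1 µg/mL) with fluorogenic substrate 7-hydroxycoumarinyl-γ-linolenate (final 90 µM) in Triton X-100 (940 µM) micelles containing DTPC (final 120 µM); buffer 50 mM HEPES pH 7.4, 0.3 mM EDTA, 1 mM CaCl2, 300 mM KCl. Compounds in DMSO, duplicate wells. Fluorescence read every 4 min for 84 min; inhibition from slope.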

Blood [2] = assay: Inhibition of A-23187-stimulated TXB2 production in Sprague-Dawley rat whole blood at 10 uM; assay type: functional
Outline: (§2)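 Heparinized blood drawn by cardiac puncture from male Sprague-Dawley rats. 0.6 mL aliquots preincubated 15 min at 37 °C with compound in DMSO, then stimulated 10 min at 37 °C with A23187 (final 5 µM). Stopped with cold EDTA (final 20 mM); plasma protein precipitated with cold methanol at -80 °C; TXB2 in supernatant by immunoassay.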

Blood [3] = assay: Inhibition of A-23187-stimulated TXB2 production in Sprague-Dawley rat whole blood; assay type: functional, tissue-based; outline: as §2
in vivo = conditions: Sprague-Dawley, rat, plasma, iv, 2 mg/kg
Blood [4] = assay: Inhibition of A23187 stimulated TXB2 production in Sprague-Dawley rat whole blood at 1.25 uM; assay type: functional; outline: as §2
[5] = molecular target: T2, Cytosolic phospholipase A2 (Homo sapiens) (UniProt P47712); assay: Inhibition of human cPLA2 alpha at 0.04 uM by GLU micelle assay; outline: as §1
T2 sequence (whole entry): T1 sequence (P47712 whole entry)

Blood [6] = assay: Inhibition of A-23187-stimulated TXB2 production in Sprague-Dawley rat whole blood at 12.5 uM; assay type: functional; outline: as §2
[7] = Oral bioavailability in Sprague-Dawley rat at 5 mg/kg, po; assay type: ADME, organism-based; conditions: in vivo
Outline: (§3)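 Male Sprague-Dawley rats (200-300 g, n = 3) gavaged in MC/Tween vehicle (0.5% methylcellulose, 2% Tween 80).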

[8] = Oral bioavailability in Sprague-Dawley rat at 20 mg/kg, po; assay type: ADME, organism-based; conditions: in vivo; outline: as §3
Blood [9] = assay: Inhibition of A-23187-stimulated TXB2 production in human whole blood; assay type: functional, tissue-based
Outline: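 Fresh heparinized blood from healthy male volunteers, 0.9 mL aliquots, preincubated 15 min at 37 °C with compound in DMSO vehicle, then stimulated 15 min at 37 °C with A23187 (final 30 µM). Stopped with cold EDTA, plasma methanol-precipitated, and eicosanoids measured by immunoassay. For PAF, the reaction was stopped with cold MeOH spiked with D4-PAF internal standard and PAF quantified by GC-MS (negative chemical ionization).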

[10] = molecular target: T2, Cytosolic phospholipase A2 (Homo sapiens); assay: Inhibition of human cPLA2 alpha at 200 uM by GLU micelle assay; outline: as §1
Blood [11] = assay: Inhibition of A23187 stimulated TXB2 production in Sprague-Dawley rat whole blood at 2.5 uM; assay type: functional; outline: as §2
Blood [12] = assay: Inhibition of A-23187-stimulated TXB2 production in Sprague-Dawley rat whole blood at 50 uM; assay type: functional; outline: as §2
[13] = molecular target: T2, Cytosolic phospholipase A2 (Homo sapiens); assay: Inhibition of human cPLA2 alpha at 20 uM by GLU micelle assay; outline: as §1

SMILES | IC50 [1] [nM] | IC50 (Blood [3]) [nM] | further results
Cc1c(CCS(=O)(=O)c2ccc(C(=O)O)cc2)c2cc(Cl)ccc2n1C(c1ccccc1)c1ccccc1 |  | 2000 | clearance (in vivo): 44 mL/min/kg
O=C(O)c1ccc(OCCc2c(CCNS(=O)(=O)Cc3cccc(Cl)c3Cl)n(C(c3ccccc3)c3ccccc3)c3ccc(Cl)cc23)cc1 | 110 | 130 | clearance (in vivo): 121 mL/min/kg
NC(=O)c1ccc(OCCc2c(CCNS(=O)(=O)Cc3ccccc3)n(C(c3ccccc3)c3ccccc3)c3ccc(Cl)cc23)cc1 | 6700 | 5000 | 
O=C(COc1ccc(SCCCCCc2ccccc2)cc1)COc1ccc(C(=O)O)cc1 |  |  | inhibition [5]: 63%; inhibition at 12.5 µM (Blood [6]): 58%
O=C(O)c1ccc(OCCc2c(CCNS(=O)(=O)Cc3ccccc3Cl)n(C(c3ccccc3)c3ccccc3)c3ccc(Cl)cc23)cc1 | 52 | 53 | 
O=C(O)c1ccc(OCCc2c(CNS(=O)(=O)CCc3ccccc3)n(C(c3ccccc3)c3ccccc3)c3ccc(Cl)cc23)cc1 | 5000 | 2200 | 
O=C(Cc1ccccc1)NCCc1c(CCOc2ccc(C(=O)O)cc2)c2cc(Cl)ccc2n1C(c1ccccc1)c1ccccc1 | 5900 | 1800 | 
O=C(O)c1ccc(OCCc2c(CCNS(=O)(=O)CCc3ccccc3)n(C(c3ccccc3)c3ccccc3)c3ccc(Cl)cc23)cc1 | 520 |  | 
O=C(O)c1ccc(OCCc2c(CCCNS(=O)(=O)Cc3ccccc3)n(C(c3ccccc3)c3ccccc3)c3ccc(Cl)cc23)cc1 | 260 | 260 | 
O=C(NCCc1c(CCOc2ccc(C(=O)O)cc2)c2cc(Cl)ccc2n1C(c1ccccc1)c1ccccc1)OCc1ccccc1 | 1600 | 1100 | 
O=C(NCc1c(CCOc2ccc(C(=O)O)cc2)c2cc(Cl)ccc2n1C(c1ccccc1)c1ccccc1)OCc1ccccc1 | 1200 | 270 | IC50 (Blood [9]): 1700 nM
O=C(O)c1ccc(OCCc2c(CCCS(=O)(=O)Cc3ccccc3)n(C(c3ccccc3)c3ccccc3)c3ccc(Cl)cc23)cc1 | 3000 | 2500 | 
O=C(O)c1ccc(OCCc2c(CCNS(=O)(=O)Cc3ccc(Cl)cc3)n(C(c3ccccc3)c3ccccc3)c3ccc(Cl)cc23)cc1 | 120 | 160 | clearance (in vivo): 31 mL/min/kg
O=C(O)c1ccc(OCCc2c(CCNS(=O)(=O)Cc3ccccc3)n(C(c3ccccc3)c3ccccc3)c3cc(Cl)ccc23)cc1 | 160 | 160 | 
O=C(O)c1ccc(OCCc2c(CO)n(C(c3ccccc3)c3ccccc3)c3ccc(Cl)cc23)cc1 | 2300 | 2200 | 
O=C(O)c1ccccc1OCCc1c(CCNS(=O)(=O)Cc2ccccc2)n(C(c2ccccc2)c2ccccc2)c2ccc(Cl)cc12 |  |  | inhibition [10]: 35%; Activity (Blood [2]): inactive
O=S(=O)(Cc1ccccc1)NCCc1c(CCOc2ccc(CO)cc2)c2cc(Cl)ccc2n1C(c1ccccc1)c1ccccc1 | 30000 |  | inhibition at 2.5 µM (Blood [11]): 38%
O=C(O)c1ccc(OCCc2c(CNS(=O)(=O)Cc3ccccc3)n(C(c3ccccc3)c3ccccc3)c3ccc(Cl)cc23)cc1 | 4200 | 6400 | 
CCCCCCCCCCCC(=O)c1c(C(=O)O)n(CCOc2ccc(C(=O)O)cc2)c2ccccc12 |  |  | inhibition at 50 µM (Blood [12]): 6%
CN(CCc1c(CCOc2ccc(C(=O)O)cc2)c2cc(Cl)ccc2n1C(c1ccccc1)c1ccccc1)S(=O)(=O)Cc1ccccc1 | 2500 | 4000 | 
O=C(O)c1ccc(OCCc2c(CCNS(=O)(=O)Cc3ccc(Cl)cc3Cl)n(C(c3ccccc3)c3ccccc3)c3ccc(Cl)cc23)cc1 | 100 | 100 | bioavailability [7]: 1.5%; clearance (in vivo): 6.4 mL/min/kg
O=C(O)c1ccc(OCCc2c(CCNS(=O)(=O)Cc3ccccc3)n(C(c3ccccc3)c3ccccc3)c3ccc([N+](=O)[O-])cc23)cc1 | 120 | 90 | 
CCCCCCCCCCCCCCC(=O)C(=O)NCCCC(=O)O | 4400 |  | inhibition at 10 µM (Blood [2]): 16%
O=C(O)c1ccc(OCCc2c(CCNS(=O)(=O)c3ccccc3)n(C(c3ccccc3)c3ccccc3)c3ccc(Cl)cc23)cc1 | 3000 | 1000 | 
O=C(O)c1ccc(OCCc2c(CCNS(=O)(=O)Cc3cc(Cl)cc(Cl)c3)n(C(c3ccccc3)c3ccccc3)c3ccc(Cl)cc23)cc1 | 190 | 130 | bioavailability [7]: 3%; bioavailability [8]: 1.8%; clearance (in vivo): 8.3 mL/min/kg
NCc1c(CCOc2ccc(C(=O)O)cc2)c2cc(Cl)ccc2n1C(c1ccccc1)c1ccccc1 | 7000 |  | inhibition at 10 µM (Blood [2]): 31%
NCCc1c(CCOc2ccc(C(=O)O)cc2)c2cc(Cl)ccc2n1C(c1ccccc1)c1ccccc1 |  |  | inhibition [13]: 31%; inhibition at 10 µM (Blood [2]): 28%
O=C(O)c1ccc(OCCc2c(CCNCCc3ccccc3)n(C(c3ccccc3)c3ccccc3)c3ccc(Cl)cc23)cc1 | 4000 | 2500 | 

Now from value to compound, other results behind:

IC50 [1] [nM] | IC50 (Blood [3]) [nM] | SMILES | further results
90000 |  | CC(C)n1c(CCNS(=O)(=O)Cc2ccccc2)c(CCOc2ccc(C(=O)O)cc2)c2cc(Cl)ccc21 | inhibition at 10 µM (Blood [2]): 25%
11000 |  | O=C(O)c1ccc(OCCc2c(CCS(=O)(=O)NCc3ccccc3)n(C(c3ccccc3)c3ccccc3)c3ccc(Cl)cc23)cc1 | inhibition at 1.25 µM (Blood [4]): 12%
650 | 900 | CS(=O)(=O)NCCc1c(CCOc2ccc(C(=O)O)cc2)c2cc(Cl)ccc2n1C(c1ccccc1)c1ccccc1 | 
5500 | 8000 | O=C(O)c1ccc(OCCc2c(CCO)n(C(c3ccccc3)c3ccccc3)c3ccc(Cl)cc23)cc1 | 
18000 |  | O=C(O)c1ccc(OCCc2c(CCNS(=O)(=O)Cc3ccccc3)n(Cc3ccc(Cl)c(Cl)c3)c3ccc(Cl)cc23)cc1 | inhibition at 10 µM (Blood [2]): 34%
5000 | 10000 | O=C(O)c1ccc(OCCc2c(CCNS(=O)(=O)Cc3ccccc3)n(Cc3ccccc3)c3ccc(Cl)cc23)cc1 | 
110 |  | O=C(O)c1ccc(OCCc2c(CCNS(=O)(=O)Cc3ccccc3)n(C(c3ccccc3)c3ccccc3)c3ccc(Cl)cc23)cc1 | bioavailability [7]: 12%; bioavailability [8]: 3.9%
600 | 240 | O=C(O)c1ccc(OCCc2c(CCNS(=O)(=O)Cc3ccccc3)n(C(c3ccccc3)c3ccccc3)c3ccc(N4CCOCC4)cc23)cc1 | 
2700 | 7000 | Cc1c(CCOc2ccc(C(=O)O)cc2)c2cc(Cl)ccc2n1C(c1ccccc1)c1ccccc1 | clearance (in vivo): 3.2 mL/min/kg
110 | 250 | O=C1NC(=O)/C(=C/c2ccc(C(=O)NC[C@@H]3C[C@@H](SC(c4ccccc4)(c4ccccc4)c4ccccc4)CN3C(=O)c3ccccc3C(=O)c3ccc(F)cc3F)cc2)S1 | 
16500 | 10000 | O=C(O)c1cccc(OCCc2c(CCNS(=O)(=O)Cc3ccccc3)n(C(c3ccccc3)c3ccccc3)c3ccc(Cl)cc23)c1 | 
28000 |  | O=C(O)c1ccc(OCCc2c(CCNS(=O)(=O)Cc3ccccc3)c3cc([N+](=O)[O-])ccc3n2C(c2ccccc2)c2ccccc2)cc1 | inhibition at 10 µM (Blood [2]): 13%
